The IC50 is the concentration at which inhibition is half-maximal. The low end stands for greater potency in that assay, the high end for weaker potency in that assay.

The target of test [1] is T1, Dihydrofolate reductase (Bos taurus, UniProt P00376).
T1 sequence (P00376 whole entry): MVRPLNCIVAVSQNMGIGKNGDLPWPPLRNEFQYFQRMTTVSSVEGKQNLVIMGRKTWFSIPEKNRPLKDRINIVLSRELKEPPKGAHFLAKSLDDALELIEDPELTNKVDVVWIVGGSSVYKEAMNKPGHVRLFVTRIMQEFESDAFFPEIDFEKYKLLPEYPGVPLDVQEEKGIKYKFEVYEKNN
The test is described as follows: Concentration required for inhibition of beef liver dihydrofolate reductase.

Test [2] has as its system CAKI-1. The test is described as follows: Inhibition of colony formation of Caki-1 cells by MTX. As to conditions: Homo sapiens. It counts as functional, cell-based. In short, it runs like this:
(§1)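 Single-cell suspensions (>99% trypan blue-excluding) of M21 melanoma or Caki-1 renal carcinoma cells, 1 × 10⁶ cells/mL in McCoy's medium with 15% dialyzed FCS, exposed 6 h at 37 °C to agent, washed three times, plated in 0.3% agar over 0.5% agar base (10⁴ cells/plate). Incubated at 37 °C, 5% CO₂. Colonies >30 cells counted visually at 14 days, three plates per concentration.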

Test [3] concerns CAKI-1. The test is described as follows: Inhibition of colony formation of Caki-1 cells by amide-linked conjugate (regiospecific coupling) of MTX and Dal K-20. The class given is functional, cell-based. As to conditions: Homo sapiens. In short, it runs like this: as §1
In test [4] the test system is CAKI-1. The test can be described thus: Inhibition of colony formation of Caki-1 cells by amide-linked conjugate of MTX and Dal K-20. As to conditions: Homo sapiens. It counts as functional, cell-based. In short, it runs like this:
as §1

Test [5] relates to CAKI-1. The test is described as follows: Inhibition of colony formation of Caki-1 cells by hydrazone-linked conjugate (regiospecific coupling) of MTX and Dal K-20. It counts as functional, cell-based. As to conditions: Homo sapiens. In short, it runs like this:
as §1

Test [6] has as its system CAKI-1. The test is described as follows: Inhibition of colony formation of Caki-1 cells by hydrazone-linked conjugate of MTX and Dal K-20. It counts as functional, cell-based. As to conditions: Homo sapiens. In short, it runs like this: as §1
The subject of test [7] is M21. The test can be described thus: Colony count at 15 ug/mL of amide-linked conjugate of MTX and Dal K-20 in melanoma M21 cells. As to conditions: Homo sapiens.
For test [8], the system named is M21. The test is described as follows: Colony count at 10 ug/mL of amide-linked conjugate of MTX and Dal K-20 in melanoma M21 cells. As to conditions: Homo sapiens.
Test [9] deals with M21. The test is described as follows: Colony count at 20 ug/mL of amide-linked conjugate of MTX and Dal K-20 in melanoma M21 cells. As to conditions: Homo sapiens.
The subject of test [10] is M21. The test can be described thus: Colony count at 20 ug/mL of hydrazone-linked conjugate of MTX and Dal K-20 in melanoma M21 cells. As to conditions: Homo sapiens.
In test [11] the test system is M21. The test is described as follows: Colony count at 10 ug/mL of hydrazone-linked conjugate of MTX and Dal K-20 in melanoma M21 cells. As to conditions: Homo sapiens.
The subject of test [12] is M21. The test is described as follows: Colony count at 15 ug/mL of hydrazone-linked conjugate of MTX and Dal K-20 in melanoma M21 cells. As to conditions: Homo sapiens.
For test [13], the system named is M21. The test can be described thus: Colony count at 15 ug/mL of amide-linked conjugate (regiospecific coupling) of MTX and Dal K-20 in melanoma M21 cells. As to conditions: Homo sapiens.
For test [14], the system named is M21. The test is described as follows: Colony count at 20 ug/mL of amide-linked conjugate (regiospecific coupling) of MTX and Dal K-20 in melanoma M21 cells. As to conditions: Homo sapiens.
The test system of test [15] is M21. The test is described as follows: Colony count at 10 ug/mL of amide-linked conjugate (regiospecific coupling) of MTX and Dal K-20 in melanoma M21 cells. As to conditions: Homo sapiens.
Test [16] concerns M21. The test is described as follows: Colony count at 15 ug/mL of hydrazone-linked conjugate (regiospecific coupling) of MTX and Dal K-20 in melanoma M21 cells. As to conditions: Homo sapiens.
The subject of test [17] is M21. The test is described as follows: Colony count at 20 ug/mL of hydrazone-linked conjugate (regiospecific coupling) of MTX and Dal K-20 in melanoma M21 cells. As to conditions: Homo sapiens.
Test [18] concerns M21. The test is described as follows: Colony count at 10 ug/mL of hydrazone-linked conjugate (regiospecific coupling) of MTX and Dal K-20 in melanoma M21 cells. As to conditions: Homo sapiens.

The structures appear in SMILES notation. Values after ≈ are worked out from the molar mass of the structure shown.

On to `CN(Cc1cnc2nc(N)nc(N)c2n1)c1ccc(C(=O)NC(CCC(=O)NN)C(=O)NN)cc1` (stereo unspecified), for which 37.9 µM corresponded to half-maximal inhibition in test [1] (IC50).
In turn, `CN(Cc1cnc2nc(N)nc(N)c2n1)c1ccc(C(=O)NC(CCC(=O)NN)C(=O)OC(C)(C)C)cc1` (stereo unspecified) had an IC50 in test [1] of 41.2 µM.
Regarding `CN(Cc1cnc2nc(N)nc(N)c2n1)c1ccc(C(=O)NC(CCC(=O)NN)C(=O)O)cc1` (stereo unspecified), the IC50 in test [1] was 30.7 µM.
The same measure, in the same setting: with `COC(=O)CCC(NC(=O)c1ccc(N(C)Cc2cnc3nc(N)nc(N)c3n2)cc1)C(=O)O` (stereo unspecified) the figure was 25.4 µM.
On to `CN(Cc1cnc2nc(N)nc(N)c2n1)c1ccc(C(=O)N[C@@H](CCC(=O)O)C(=O)O)cc1` [METHOTREXATE], for which the IC50 came out at 25 µg/mL (≈ 55 µM) in test [2]; 3.3 µg/mL (≈ 7.26 µM) in test [3]; 4.5 µg/mL (≈ 9.9 µM) in test [4]; 3 µg/mL (≈ 6.6 µM) in test [5]; 3.4 µg/mL (≈ 7.48 µM) in test [6]. Besides, the colony count in test [7] was found to be 117 colonies/plate; in [8], 109 colonies/plate; in test [9], 119 colonies/plate; in [10], 108 colonies/plate; in [11], 112 colonies/plate; in test [12], 109 colonies/plate. The colony count in [13] amounted to 118 colonies/plate; in test [14] it was 112 colonies/plate; in test [15], 115 colonies/plate; in test [16], 121 colonies/plate; in [17] it was 115 colonies/plate; in test [18], 120 colonies/plate.

Source of the values: ChEMBL document CHEMBL1124362, “Synthesis of methotrexate-antibody conjugates by regiospecific coupling and assessment of drug and antitumor activities” (J Med Chem, 1989).
